Results taken from ChEMBL document CHEMBL4823320, “SAR of novel benzothiazoles targeting an allosteric pocket of DENV and ZIKV NS2B/NS3 proteases” (Bioorg Med Chem, 2021).

How the values were obtained:
[1] = molecular target: Genome polyprotein (dengue virus type 2) (UniProt P29990); assay: Inhibition of DENV2 NS2B-NS3 protease expressed in Escherichia coli BL21(DE3) using Boc-Gly-Arg-Arg-AMC as substrate at 20 uM by FRET assay
Procedure, shortened: (§1)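 His-tagged NS2B/NS3 protease, purified by Ni affinity and size exclusion, in 50 mM Tris pH 9.0, 20% glycerol, 1 mM CHAPS with 100 µM Boc-Gly-Arg-Arg-AMC. Fluorescence is read every 30 s for 10 min at 25 °C. Percent inhibition is at a single inhibitor concentration of 20, 100 or 200 µM; ≥3 independent measurements.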

[2] = molecular target: Nonstructural protein 3 (Zika virus) (UniProt A0A024AXB9); assay: Inhibition of ZIKV NS2B-NS3 protease expressed in Escherichia coli BL21(DE3) using Boc-Gly-Arg-Arg-AMC as substrate at 20 uM by FRET assay; procedure, shortened: as §1
Genome polyprotein = Genome polyprotein (dengue virus type 2, UniProt P29990); assay: Inhibition of DENV2 NS2B-NS3 protease expressed in Escherichia coli BL21(DE3) using Boc-Gly-Arg-Arg-AMC as substrate by FRET assay
Procedure, shortened: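 Recombinant His-tagged NS2B/NS3 protease, expressed in E. coli BL21-Gold (DE3) (1 mM IPTG, 20 °C, 16 h) and purified by Ni affinity and size exclusion. Assayed in 50 mM Tris pH 9.0, 20% glycerol, 1 mM Chaps, with 100 μM Boc-Gly-Arg-Arg-AMC. Fluorescence read every 30 s for 10 min at 25 °C; inhibitor 0.01–100 μM. IC50 from a four-parameter fit of hydrolysis rate; ≥3 independent experiments.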

Nonstructural protein 3 = Nonstructural protein 3 (Zika virus, UniProt A0A024AXB9); assay: Inhibition of ZIKV NS2B-NS3 protease expressed in Escherichia coli BL21(DE3) using Boc-Gly-Arg-Arg-AMC as substrate by FRET assay
Procedure, shortened: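 His-tagged ZIKV NS2B/NS3 protease in 50 mM Tris pH 9.0, 20% glycerol, 1 mM CHAPS with 100 µM Boc-Gly-Arg-Arg-AMC. Dilution series 0.01–100 µM, read every 30 s for 10 min at 25 °C. IC50 from a four-parameter fit of hydrolysis rate; mean ± SD of ≥3 independent measurements.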

[3] = Chemical stability of compound in cell culture conditions at pH 7.4 HEPES buffer measured after 20 hrs by HPLC/MS analysis; assay type: physicochemical; conditions: read-out: Stabilty
Procedure, shortened: (§2)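 Compound incubated under simulated cell-assay conditions (HEPES pH 7.4) and analysed by HPLC/MS after 15 min, 90 min and 20 h. Stability is the compound peak integral in the 210 nm UV trace as a fraction of the total integral.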

[4] = Chemical stability of compound in cell culture conditions at pH 7.4 HEPES buffer measured after 15 mins by HPLC/MS analysis; assay type: physicochemical; conditions: read-out: Stabilty; procedure, shortened: as §2
[5] = Chemical stability of compound in tris assay buffer at pH 9 measured after 15 mins by HPLC/MS analysis; assay type: physicochemical; conditions: pH 9, 0.25 h
Procedure, shortened: (§3)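 Compound incubated in protease assay buffer (Tris pH 9.0) under simulated assay conditions and analysed by HPLC/MS after 15 min, 90 min and 20 h. Stability is the compound peak integral in the 210 nm UV trace as a proportion of the total integral.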

[6] = Chemical stability of compound in tris assay buffer at pH 9 measured after 90 mins by HPLC/MS analysis; assay type: physicochemical; conditions: pH 9, 1.5 h; procedure, shortened: as §3
[7] = Chemical stability of compound in cell culture conditions at pH 7.4 HEPES buffer measured after 90 mins by HPLC/MS analysis; assay type: physicochemical; conditions: read-out: Stabilty; procedure, shortened: as §2
[8] = Chemical stability of compound in tris assay buffer at pH 9 measured after 20 hrs by HPLC/MS analysis; assay type: physicochemical; conditions: pH 9, 20 h; procedure, shortened: as §3
[9] = molecular target: Urokinase-type plasminogen activator (Homo sapiens) (UniProt P00749); assay: Inhibition of Urokinase plasminogen activator (unknown origin) assessed as residual enzyme activity at 20 uM by FRET assay relative to control
Procedure, shortened: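 Urokinase plasminogen activator in 50 mM Tris pH 7.4, 50 mM NaCl, 0.5 mM EDTA with 240 µM Z-Gly-Gly-Arg-AMC. Compound at 20 µM, read every 30 s for 10 min at 25 °C. Residual activity is relative to DMSO control; mean ± SD, ≥3 independent measurements.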

[10] = molecular target: Chymotrypsin (Homo sapiens) (UniProt Q99895+P17538+P40313+Q6GPI1); assay: Inhibition of Chymotrypsin (unknown origin) assessed as residual enzyme activity at 20 uM by FRET assay relative to control; assay type: protein assay
Procedure, shortened: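 α-Chymotrypsin in 50 mM Tris pH 8.0, 100 mM NaCl with Succ-Leu-Tyr-AMC. Compound at 20 µM, read every 30 s for 10 min at 25 °C. Residual activity is relative to DMSO control; mean ± SD, ≥3 independent measurements.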

[11] = molecular target: T1, Sortase A (Staphylococcus aureus) (UniProt Q9S446); assay: Inhibition of staphylococcus aureus Sortase A protease assessed as residual enzyme activity at 20 uM by FRET assay relative to control
T1 sequence (whole entry): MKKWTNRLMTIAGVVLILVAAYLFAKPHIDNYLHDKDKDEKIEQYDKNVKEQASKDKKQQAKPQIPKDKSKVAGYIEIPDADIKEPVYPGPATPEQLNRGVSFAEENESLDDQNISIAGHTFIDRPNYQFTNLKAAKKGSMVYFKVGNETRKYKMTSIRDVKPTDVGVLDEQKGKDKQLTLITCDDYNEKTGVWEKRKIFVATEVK
Procedure, shortened: (§4)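 Compound at 20 µM, read every 30 s for 10 min at 25 °C. Residual activity is relative to DMSO control; mean ± SD, ≥3 independent measurements.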

[12] = system: Severe acute respiratory syndrome coronavirus 2; assay: Inhibition of SARS-CoV-2 Main protease assessed as residual enzyme activity at 20 uM by FRET assay relative to control
Procedure, shortened: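 Compound at 20 μM; fluorescence read every 30 s for 10 min at 25 °C. Residual activity expressed relative to DMSO control; mean of ≥3 independent measurements.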

[13] = Inhibition of Rhodesain (unknown origin) assessed as residual enzyme activity at 20 uM by FRET assay relative to control
Procedure, shortened: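 Compound at 20 µM, fluorescence read every 30 s for 10 min at 25 °C. Residual activity is relative to DMSO control; mean ± SD, ≥3 independent measurements.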

Trypsin (Homo sapiens) = Trypsin (Homo sapiens) (UniProt P07477+P07478+P35030); assay: Inhibition of Trypsin (unknown origin) assessed as residual enzyme activity at 20 uM by FRET assay relative to control; assay type: protein assay
Procedure, shortened: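 Trypsin in 50 mM Tris pH 8.0, 100 mM NaCl, 5 mM EDTA with 40 µM Z-Phe-Arg-AMC. Compound at 20 µM, read every 30 s for 10 min at 25 °C. Residual activity is relative to DMSO control; mean ± SD, ≥3 independent measurements.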

[14] = molecular target: Prothrombin (Homo sapiens) (UniProt P00734); assay: Inhibition of Thrombin (unknown origin) assessed as residual enzyme activity at 20 uM by FRET assay relative to control; procedure, shortened: as §4

## O=C(Nc1nc2ccc([N+](=O)[O-])cc2s1)c1ccc(I)cc1
[1]
  inhibition: 36%
[2]
  inhibition: 49%

## O=C(Nc1nc2cc(O)c(O)cc2s1)c1ccc(Cl)c(Cl)c1
Genome polyprotein
  IC50: 4.86 µM
[2]
  inhibition: 39%

## O=[N+]([O-])c1ccc2nc(NC(=S)Nc3ccc(I)cc3)sc2c1
Genome polyprotein
  IC50: 11.2 µM
Nonstructural protein 3
  IC50: 6.51 µM

## O=C(Nc1ccccc1)c1nc2cc(O)c(O)cc2s1
Genome polyprotein
  IC50: 27 µM
[3]
  remaining at 20 h: 95%
[4]
  remaining at 0.25 h: 95%
[5]
  Stabilty: 95%
[6]
  Stabilty: 94%
[7]
  remaining at 1.5 h: 95%
[8]
  Stabilty: 88%
Nonstructural protein 3
  IC50: 9.19 µM

## Cc1ccc(C(=O)Nc2nc3cc(O)c(O)cc3s2)cc1
Genome polyprotein
  IC50: 6.39 µM
Nonstructural protein 3
  IC50: 15.4 µM

## CCN(CC)C(=O)C[C@H](NC(=O)c1ccccc1)C(=O)Nc1nc2cc(O)c(O)cc2s1
[1]
  inhibition: 16%
[2]
  inhibition: 13%

## O=C(Nc1ccccc1)[C@@H]1CCCN1C(=O)c1cnc2cc(O)c(O)cc2c1
[1]
  inhibition: 23%
[2]
  inhibition: 44%

## Cc1ccc(S(=O)(=O)N[C@H](C)C(=O)Nc2nc3cc(O)c(O)cc3s2)cc1
[1]
  inhibition: 14%
[2]
  inhibition: 26%

## CC[C@H](C)[C@H](NS(=O)(=O)c1ccc(C)cc1)C(=O)Nc1nc2cc(O)c(O)cc2s1
[1]
  inhibition: 33%
Nonstructural protein 3
  IC50: 5.35 µM

## Cc1ccc(S(=O)(=O)NC(CSCc2ccccc2)C(=O)Nc2nc3cc(O)c(O)cc3s2)cc1 (single isomer, unassigned)
[1]
  inhibition: 57%
Nonstructural protein 3
  IC50: 2.13 µM

## O=C(Nc1ccccc1)c1cc2cc(O)c(O)cc2[nH]1
Genome polyprotein
  IC50: 6.9 µM
Nonstructural protein 3
  IC50: 3.44 µM

## O=C(Nc1nc2cc(O)c(O)cc2s1)c1ccc(Cl)cc1
Genome polyprotein
  IC50: 5.97 µM
Nonstructural protein 3
  IC50: 6.66 µM

## O=C(CN(C(=O)c1ccccc1)c1ccccc1)Nc1nc2cc(O)c(O)cc2s1
[1]
  inhibition: 56%
Nonstructural protein 3
  IC50: 2.07 µM

## O=C(Nc1ccccc1)[C@@H]1CCCN1C(=O)c1cc2c(O)cc(O)cc2o1
Genome polyprotein
  IC50: 27.7 µM
Nonstructural protein 3
  IC50: 20.1 µM

## O=C(Nc1ccccc1)c1cnc2cc(O)c(O)cc2c1
Genome polyprotein
  IC50: 3.63 µM
Nonstructural protein 3
  IC50: 6.38 µM

## Cc1ccc(S(=O)(=O)N[C@H](C(=O)Nc2nc3cc(O)c(O)cc3s2)C(C)(C)C)cc1
[1]
  inhibition: 44%
Nonstructural protein 3
  IC50: 5.74 µM

## O=C(Nc1ccccc1)c1cc2cc(O)c(O)cc2s1
Genome polyprotein
  IC50: 2.73 µM
Nonstructural protein 3
  IC50: 1.59 µM

## O=C(Nc1ccccc1)[C@@H]1CCCN1C(=O)c1ccc2cc(O)c(O)cc2c1
[1]
  inhibition: 9%
[2]
  inhibition: 42%

## O=C(Nc1nc2cc(O)c(O)cc2s1)C(c1ccc(Cl)cc1)c1ccc(Cl)cc1
[1]
  inhibition: 58%
Nonstructural protein 3
  IC50: 0.96 µM

## O=C(Nc1nc2cc(O)c(O)cc2s1)C(c1ccc(O)cc1)c1ccc(O)cc1
[1]
  inhibition: 45%
[2]
  inhibition: 54%

## O=C(N[C@@H](Cc1ccc(O)cc1)C(=O)Nc1nc2cc(O)c(O)cc2s1)c1ccccc1
[1]
  inhibition: 63%
Nonstructural protein 3
  IC50: 4.59 µM

## O=C(Nc1nc2cc(O)c(O)cc2s1)c1ccc(-c2ccccc2)cc1
Genome polyprotein
  IC50: 7.8 µM
Nonstructural protein 3
  IC50: 1.22 µM

## O=C(Nc1ccccc1)[C@@H]1CCCCN1C(=O)c1cc2cc(O)c(O)cc2o1
Genome polyprotein
  IC50: 4.73 µM
[9]
  Activity: 94%
[10]
  Activity: 77%
[11]
  Activity: 74%
[12]
  Activity: 57%
[13]
  Activity: 90%
Nonstructural protein 3
  IC50: 2.9 µM
Trypsin (Homo sapiens)
  Activity: 95%
[14]
  Activity: 93%

## Cc1ccc(S(=O)(=O)N[C@@H](C)C(=O)Nc2nc3cc(O)c(O)cc3s2)cc1
[1]
  inhibition: 39%
Nonstructural protein 3
  IC50: 6.48 µM

## O=C(Nc1ccc(I)cc1)c1nc2cc(O)c(O)cc2s1
Genome polyprotein
  IC50: 2.48 µM
Nonstructural protein 3
  IC50: 1.3 µM

## O=C(C[C@H](NC(=O)c1ccccc1)C(=O)Nc1nc2cc(O)c(O)cc2s1)Nc1ccccc1
Genome polyprotein
  IC50: 9.95 µM
Nonstructural protein 3
  IC50: 5.48 µM

## Cc1ccc(S(=O)(=O)N[C@@H](Cc2ccccc2)C(=O)Nc2nc3cc(O)c(O)cc3s2)cc1
[1]
  inhibition: 33%
Nonstructural protein 3
  IC50: 3.66 µM

## O=C(Nc1ccccc1)[C@@H]1CCCN1C(=O)c1cc2cc(O)c(O)cc2s1
Genome polyprotein
  IC50: 4.01 µM
Nonstructural protein 3
  IC50: 3.43 µM

## O=C(CCNC(=O)c1ccccc1)Nc1nc2cc(O)c(O)cc2s1
[1]
  inhibition: 23%
[2]
  inhibition: 38%

## Cc1ccc(S(=O)(=O)N2CCC[C@@H]2C(=O)Nc2nc3cc(O)c(O)cc3s2)cc1
[9]
  Activity: 100%
[10]
  Activity: 100%
[11]
  Activity: 83%
[12]
  Activity: 94%
[13]
  Activity: 93%
Trypsin (Homo sapiens)
  Activity: 96%
[14]
  Activity: 97%

## O=C(O)C[C@H](NC(=O)c1ccccc1)C(=O)Nc1nc2cc(O)c(O)cc2s1
[1]
  inhibition: 32%
[2]
  inhibition: 45%

## O=C(Nc1ccccc1)[C@@H]1CCCN1C(=O)c1nc2cc(O)c(O)cc2s1
Genome polyprotein
  IC50: 11.6 µM
Nonstructural protein 3
  IC50: 4 µM

## O=C(Nc1ccccc1)[C@@H]1CCCN1C(=O)c1cc2cc(O)c(O)cc2[nH]1
[1]
  inhibition: 36%
[2]
  inhibition: 44%
